Experimental data as given in ChEMBL document CHEMBL1671867, “Novel polymyxin derivatives carrying only three positive charges are effective antibacterial agents” (Antimicrob Agents Chemother, 2008).
Values after ≈ are worked out from the molar mass of the structure shown. Bridge positions count the residues as written; N and C are the ends. Square brackets hold non-standard residues; d marks the D form. Peptide text beside a SMILES is read from it. * marks the point of attachment. Decanoyl = CCCCCCCCCC(=O)*; Octanoyl = CCCCCCCC(=O)*; Dab = NCC[C@H](N)C(=O)O; Abu = CC[C@H](N)C(=O)O

Experiments:
Type in all cases: functional
[1] = test system: Escherichia coli; test: Antibacterial activity against Escherichia coli IH3080 assessed as growth inhibition at 10 ug after 18 hrs by […] in presence of 1 ug/ml rifampin
[2] = test system: Escherichia coli; test: Antibacterial activity against Escherichia coli IH3080 assessed as growth inhibition at 10 ug after 18 hrs by […]
[3] = test system: Escherichia coli; test: Antibacterial activity against Escherichia coli ATCC […] by CLSI M7-A7 agar dilution method
[4] = test system: Candida albicans; test: Antibacterial activity against Candida albicans ATCC 28366 by CLSI M7-A7 agar dilution method
[5] = test system: Staphylococcus aureus; test: Antibacterial activity against Staphylococcus aureus ATCC 25923 by CLSI M7-A7 agar dilution method
In short: (§1)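 Agar dilution on Mueller-Hinton agar with test substance at 0.25 to 32 μg/ml in twofold steps. Spots of about 10^4 CFU applied with a multipoint inoculator.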

[6] = test system: Escherichia coli; test: Antibacterial activity against Escherichia coli SC 9253 by CLSI M7-A7 agar dilution method; in short: as §1
[7] = test system: Escherichia coli; test: Antibacterial activity against Escherichia coli SC 9252 by CLSI M7-A7 agar dilution method
[8] = test system: Pseudomonas aeruginosa; test: Antibacterial activity against Pseudomonas aeruginosa ATCC 27853 by CLSI M7-A7 agar dilution method; in short: as §1
[9] = test system: Acinetobacter baumannii; test: Antibacterial activity against Acinetobacter baumannii by CLSI M7-A7 agar dilution method
[10] = test system: Serratia marcescens; test: Antibacterial activity against Serratia marcescens ATCC 8100 by CLSI M7-A7 agar dilution method; in short: as §1
[11] = test system: Acinetobacter baumannii; test: Antibacterial activity against Acinetobacter baumannii ATCC 19606 by CLSI M7-A7 agar dilution method
[12] = test system: Citrobacter freundii; test: Antibacterial activity against Citrobacter freundii ATCC 8090 by CLSI M7-A7 agar dilution method
[13] = test system: Enterobacter cloacae; test: Antibacterial activity against Enterobacter cloacae by CLSI M7-A7 agar dilution method
[14] = test system: Enterobacter cloacae; test: Antibacterial activity against Enterobacter cloacae CCUG52947 by CLSI M7-A7 agar dilution method
[15] = test system: Enterobacter cloacae; test: Antibacterial activity against Enterobacter cloacae ATCC 23355 by CLSI M7-A7 agar dilution method
[16] = test system: Klebsiella oxytoca; test: Antibacterial activity against Klebsiella oxytoca CCUG51683 by CLSI M7-A7 agar dilution method; in short: as §1
[17] = test system: Klebsiella oxytoca; test: Antibacterial activity against Klebsiella oxytoca ATCC 13182 by CLSI M7-A7 agar dilution method; in short: as §1
[18] = test system: Klebsiella pneumoniae; test: Antibacterial activity against Klebsiella pneumoniae by CLSI M7-A7 agar dilution method; in short: as §1
[19] = test system: Escherichia coli; test: Antibacterial activity against Escherichia coli by CLSI M7-A7 agar dilution method; in short: as §1
[20] = test system: Klebsiella pneumoniae; test: Antibacterial activity against Klebsiella pneumoniae CCUG45421 by CLSI M7-A7 agar dilution method; in short: as §1
[21] = test system: Escherichia coli; test: Antibacterial activity against Escherichia coli IH3080 by CLSI M7-A7 agar dilution method

| SMILES | inhibition zone (IZ) [1] | inhibition zone (IZ) [2] | also measured |
| --- | --- | --- | --- |
| CCCCCCCC(=O)N[C@H](C(=O)N[C@H](C)C(=O)N[C@H]1CCNC(=O)[C@H]([C@@H](C)O)NC(=O)[C@H](CCN)NC(=O)[C@H](CCN)NC(=O)[C@H]([C@@H](C)O)NC(=O)[C@H](Cc2ccccc2)NC(=O)[C@H](CCN)NC1=O)[C@@H](C)O | 230 mm2 | 60 mm2 |  |
| CCCCCCCC(=O)N[C@H](C(=O)N[C@@H](CO)C(=O)N[C@H]1CCNC(=O)[C@H]([C@@H](C)O)NC(=O)[C@H](CCN)NC(=O)[C@H](CCN)NC(=O)[C@H](CC(C)C)NC(=O)[C@H](Cc2ccccc2)NC(=O)[C@H](CCN)NC1=O)[C@@H](C)O | 230 mm2 | 80 mm2 |  |
| CCCCCCCC(=O)N[C@H](C)C(=O)N[C@H](C)C(=O)N[C@H]1CCNC(=O)[C@H]([C@@H](C)O)NC(=O)[C@H](CCN)NC(=O)[C@H](CCN)NC(=O)[C@H](CC(C)C)NC(=O)[C@H](Cc2ccccc2)NC(=O)[C@H](CCN)NC1=O | 200 mm2 | 0 mm2 |  |
| CCCCCCCC(=O)N[C@H](C(=O)N[C@H](CO)C(=O)N[C@H]1CCNC(=O)[C@H]([C@@H](C)O)NC(=O)[C@H](CCN)NC(=O)[C@H](CCN)NC(=O)[C@H]([C@@H](C)O)NC(=O)[C@H](Cc2ccccc2)NC(=O)[C@H](CCN)NC1=O)[C@@H](C)O | 190 mm2 | 172 mm2 |  |
| CCCCCCCC(=O)N[C@H](C(=O)N[C@@H](C(=O)N[C@H]1CCNC(=O)[C@H]([C@@H](C)O)NC(=O)[C@H](CCN)NC(=O)[C@H](CCN)NC(=O)[C@H]([C@@H](C)O)NC(=O)[C@H](Cc2ccccc2)NC(=O)[C@H](CCN)NC1=O)[C@@H](C)O)[C@@H](C)O | 250 mm2 | 200 mm2 |  |
| CCCCCCCC(=O)N[C@H](C(=O)N[C@H](C(=O)N[C@H](CO)C(=O)N[C@H]1CCNC(=O)[C@H]([C@@H](C)O)NC(=O)[C@H](CCN)NC(=O)[C@H](CCN)NC(=O)[C@H](CC(C)C)NC(=O)[C@H](Cc2ccccc2)NC(=O)[C@H](CCN)NC1=O)[C@@H](C)O)[C@@H](C)O | 190 mm2 | 160 mm2 |  |
| CCCCCCCC(=O)N[C@@H](C)C(=O)N[C@H](C(=O)N[C@H](CO)C(=O)N[C@H]1CCNC(=O)[C@H]([C@@H](C)O)NC(=O)[C@H](CCN)NC(=O)[C@H](CCN)NC(=O)[C@H](CC(C)C)NC(=O)[C@H](Cc2ccccc2)NC(=O)[C@H](CCN)NC1=O)[C@@H](C)O | 200 mm2 | 160 mm2 |  |
| CCCCCCCCCC(=O)N[C@H](C(=O)N[C@H](CO)C(=O)N[C@H]1CCNC(=O)[C@H]([C@@H](C)O)NC(=O)[C@H](CCN)NC(=O)[C@H](CCN)NC(=O)[C@H](CC(C)C)NC(=O)[C@@H](Cc2ccccc2)NC(=O)[C@H](CCN)NC1=O)[C@@H](C)O (Decanoyl-T[dS][Dab][Dab][dF]L[Dab][Dab]T; lactam 3-C) | 150 mm2 | 130 mm2 | MIC [3]: 2 µg/mL (≈ 1.81 µM); MIC [4]: > 32 µg/mL; MIC [5]: > 32 µg/mL; MIC [6]: 16 µg/mL (≈ 14.5 µM); MIC [7]: 8 µg/mL (≈ 7.24 µM); MIC [8]: 4 µg/mL (≈ 3.62 µM); MIC [9]: 2 µg/mL (≈ 1.81 µM); MIC [10]: > 32 µg/mL; MIC [11]: 4 µg/mL (≈ 3.62 µM); MIC [12]: 2 µg/mL (≈ 1.81 µM); MIC [13]: 2 µg/mL (≈ 1.81 µM); MIC [14]: 2 µg/mL (≈ 1.81 µM); MIC [15]: 2 µg/mL (≈ 1.81 µM); MIC [16]: 2 µg/mL (≈ 1.81 µM); MIC [17]: 2 µg/mL (≈ 1.81 µM); MIC [18]: 2 µg/mL (≈ 1.81 µM); MIC [19]: 1 µg/mL (≈ 0.906 µM); MIC [20]: 4 µg/mL (≈ 3.62 µM); MIC [21]: 2 µg/mL (≈ 1.81 µM) |
| CCCCCCCC(=O)N[C@H](C(=O)N[C@@H](CC(N)=O)C(=O)N[C@H]1CCNC(=O)[C@H]([C@@H](C)O)NC(=O)[C@H](CCN)NC(=O)[C@H](CCN)NC(=O)[C@H](CC(C)C)NC(=O)[C@H](Cc2ccccc2)NC(=O)[C@H](CCN)NC1=O)[C@@H](C)O (Octanoyl-TN[Dab][Dab]FL[Dab][Dab]T; lactam 3-C) | 180 mm2 | 10 mm2 |  |
| CCCCCCCC(=O)N[C@H](C(=O)N[C@@H](CC)C(=O)N[C@H]1CCNC(=O)[C@H]([C@@H](C)O)NC(=O)[C@H](CCN)NC(=O)[C@H](CC)NC(=O)[C@H](CC(C)C)NC(=O)[C@@H](Cc2ccccc2)NC(=O)[C@H](CCN)NC1=O)[C@@H](C)O (Octanoyl-T[Abu][Dab][Dab][dF]L[Abu][Dab]T; lactam 3-C) | 10 mm2 | 0 mm2 |  |
